Publication PMC6605687 (The Journal of General Physiology, 2019)
Positions count from the first letter of the chain named.

Assays:
Type in all cases: cell-based
rP2X2 Lys188Gln = biological target: T1, rP2X2 Lys188Gln (Rattus norvegicus, UniProt P49653, K188Q); test: Two-electrode voltage clamp, oocytes expressing rP2X2 Lys188Gln
T1 sequence (P49653 1-472 K188Q): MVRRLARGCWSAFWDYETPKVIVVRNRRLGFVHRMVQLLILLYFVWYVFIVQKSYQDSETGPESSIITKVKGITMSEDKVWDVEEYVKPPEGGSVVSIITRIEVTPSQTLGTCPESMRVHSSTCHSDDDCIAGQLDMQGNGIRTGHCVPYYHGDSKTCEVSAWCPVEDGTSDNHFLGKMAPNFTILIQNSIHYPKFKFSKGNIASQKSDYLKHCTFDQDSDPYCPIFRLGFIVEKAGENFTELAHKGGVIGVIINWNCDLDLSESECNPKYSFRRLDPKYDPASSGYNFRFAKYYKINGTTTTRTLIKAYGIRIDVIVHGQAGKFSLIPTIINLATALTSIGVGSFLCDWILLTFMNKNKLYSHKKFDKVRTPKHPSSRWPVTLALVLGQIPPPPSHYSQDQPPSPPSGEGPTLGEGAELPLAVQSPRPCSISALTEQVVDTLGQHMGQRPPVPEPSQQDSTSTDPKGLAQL
Summary of the method: (§1)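 Mutations were made by site-directed mutagenesis. Xenopus oocytes were injected with rP2X2 mRNA and incubated in L-15 at 18°C. Two-electrode voltage clamp was done 1–2 days later at −40 mV under ND96 perfusion (pH 7.4). ATP concentration-response currents were normalised and fitted to a one-component Hill equation for EC50 and Hill coefficient. Results are mean ± SEM, tested by one-way ANOVA with Dunnett's test against WT.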

rP2X2 Ile185Val = biological target: T2, rP2X2 Ile185Val (Rattus norvegicus, UniProt P49653, I185V); test: Two-electrode voltage clamp, oocytes expressing rP2X2 Ile185Val
T2 sequence (P49653 1-472 I185V): T1 sequence (P49653 1-472 K188Q) with I185V, Q188K
Summary of the method: as §1

rP2X2 Ile185Vah = biological target: T3, rP2X2 Ile185Vah (Rattus norvegicus, UniProt P49653); test: Two-electrode voltage clamp, oocytes expressing rP2X2 Ile185Vah
T3 sequence (P49653 1-472): T1 sequence (P49653 1-472 K188Q) with Q188K
Summary of the method: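 The backbone ester was introduced by nonsense suppression. TAG-mutant rP2X2 mRNA was co-injected into Xenopus oocytes with tRNA enzymatically aminoacylated with 2-hydroxyisovaleric acid. Uncharged tRNA co-injection served as the negative control. After incubation at 18°C, two-electrode voltage clamp was done at −40 mV in ND96 (pH 7.4). ATP concentration-response data were normalised and Hill-fitted for EC50 and nH, given as mean ± SEM.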

rP2X2-3T receptors = biological target: T4, rP2X2-3T receptors (Rattus norvegicus, UniProt P49653, C348T/C430T/C9T); test: Single channel outside-out patch-clamp recordings, HEK-293 cells; details: agonist 1 µM, mean ± SEM
T4 sequence (P49653 1-472 C9T/C348T/C430T): T1 sequence (P49653 1-472 K188Q) with C9T, Q188K, C348T, C430T
Summary of the method: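 HEK-293 cells were co-transfected by calcium phosphate with rP2X2-3T DNA plus GFP DNA to mark transfected cells, then recorded within 24 h. Outside-out patches were held at −120 mV. Pipette contained 147 NaF, 10 EGTA and 10 HEPES (mM, pH 7.3). Agonist at 1, 10 or 100 µM in extracellular saline (pH 7.3) was applied by fast perfusion for 10 s per 12-s sweep, at 1-min intervals. Amplitudes came from Gaussian fits to all-points histograms, with 2–5 sweeps averaged per patch.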

`Nc1ncnc2c1ncn2[C@@H]1O[C@H](COP(=O)(O)OP(=O)(O)OP(=O)(O)O)[C@@H](O)[C@H]1O` [ATP, Adenosine 5′-triphosphate] was tested, and the EC50 (rP2X2 Lys188Gln) was 8700 µM, the EC50 (rP2X2 Ile185Val) was 23 ± 3 µM and the “Fold increase in EC50 (decrease in sensitivity), Ile185Vah versus Ile185Val” value (rP2X2 Ile185Vah; Ile185Vah compared with Ile185Val) was 20 fold. For the same compound, the EC50 (rP2X2 Ile185Vah; Ile185Vah, mean ± SEM) was 460 ± 20 µM and the “SDopen (SD of the open state amplitude)” value (rP2X2-3T receptors) was 1.02 ± 0.1.
